Measurements reported in ChEMBL document CHEMBL3596197, “Synthesis, topoisomerase I and II inhibitory activity, cytotoxicity, and structure-activity relationship study of 2-phenyl- or hydroxylated 2-phenyl-4-aryl-5H-indeno[1,2-b]pyridines” (Bioorg Med Chem, 2015).

Legend:
[1] = molecular target: DNA topoisomerase 2-alpha (Homo sapiens) (UniProt P11388); assay: Inhibition of human recombinant DNA topoisomerse 2 alpha using pBR322 as substrate assessed as inhibition of conversion of supercoiled pBR322 to relaxed form at 100 uM after 30 mins by ethidium bromide staining-based electrophoresis analysis
Procedure, shortened: (§1)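 Supercoiled pBR322 (200 ng) with 1 unit human topo IIα, 30 min at 30 °C. Buffer: 10 mM Tris-HCl pH 7.9, 50 mM NaCl, 5 mM MgCl2, 1 mM EDTA, 1 mM ATP, 15 μg/mL BSA. Stopped with EDTA. 1% agarose gel at 25 V for 4 h in TAE, ethidium bromide stain, supercoiled DNA quantitated under UV.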

HeLa = assay: Cytotoxicity against human HeLa cells incubated from day 2 to day 4 by CCK8 assay; type: functional, cell-based
Procedure, shortened: (§2)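 Cells seeded at 2~4 × 10^4 per well and grown overnight in medium with 10% FBS at 37 °C, 5% CO2. Day 2: FBS starvation 4 h, then medium with graded compound concentrations. Day 4: CCK-8 added for 4 h more, absorbance read at 450 nm. IC50 from four-parameter logistic fit. Mean ± S.D. of three experiments run in triplicate.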

HCT-15 = assay: Cytotoxicity against human HCT15 cells incubated from day 2 to day 4 by CCK8 assay; type: functional, cell-based; procedure, shortened: as §2
[2] = molecular target: DNA topoisomerase 2-alpha (Homo sapiens) (UniProt P11388); assay: Inhibition of human recombinant DNA topoisomerse 2 alpha using pBR322 as substrate assessed as inhibition of conversion of supercoiled pBR322 to relaxed form at 20 uM after 30 mins by ethidium bromide staining-based electrophoresis analysis; procedure, shortened: as §1
[3] = molecular target: T1, DNA topoisomerase 1 (Homo sapiens) (UniProt P11387); assay: Inhibition of human recombinant DNA topoisomerse 1 using pBR322 as substrate assessed as inhibition of conversion of supercoiled pBR322 to relaxed form at 100 uM after 30 mins by ethidium bromide staining-based electrophoresis analysis
T1 sequence (whole entry): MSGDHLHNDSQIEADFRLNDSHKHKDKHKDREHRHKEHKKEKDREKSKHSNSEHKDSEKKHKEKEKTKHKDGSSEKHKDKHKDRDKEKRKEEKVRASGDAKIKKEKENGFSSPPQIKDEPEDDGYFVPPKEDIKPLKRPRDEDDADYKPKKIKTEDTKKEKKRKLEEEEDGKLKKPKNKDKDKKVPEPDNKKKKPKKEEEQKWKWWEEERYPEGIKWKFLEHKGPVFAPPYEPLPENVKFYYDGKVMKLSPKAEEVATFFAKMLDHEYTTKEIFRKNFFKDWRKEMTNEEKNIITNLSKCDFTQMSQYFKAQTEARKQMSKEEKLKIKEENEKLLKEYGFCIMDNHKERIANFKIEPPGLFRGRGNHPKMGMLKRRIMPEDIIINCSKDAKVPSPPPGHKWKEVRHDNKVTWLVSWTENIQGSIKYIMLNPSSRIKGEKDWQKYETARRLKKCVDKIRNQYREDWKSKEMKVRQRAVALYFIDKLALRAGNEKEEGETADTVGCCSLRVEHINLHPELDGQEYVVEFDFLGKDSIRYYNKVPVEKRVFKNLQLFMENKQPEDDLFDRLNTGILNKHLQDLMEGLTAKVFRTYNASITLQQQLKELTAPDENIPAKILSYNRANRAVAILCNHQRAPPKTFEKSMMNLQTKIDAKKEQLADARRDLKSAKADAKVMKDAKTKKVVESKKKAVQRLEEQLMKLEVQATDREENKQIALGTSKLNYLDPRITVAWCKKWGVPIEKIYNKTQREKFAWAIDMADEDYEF
Procedure, shortened: (§3)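 Relaxation of supercoiled pBR322 (100 ng) by 1 unit recombinant human topo I. Run at 37 °C for 30 min in 10 mM Tris-HCl pH 7.9, 150 mM NaCl, 0.1% BSA, 1 mM spermidine, 5% glycerol. Compounds from 20 mM DMSO stocks. Stopped with sarcosyl, then 1% agarose gel at 15 V for 7 h in TAE. Ethidium bromide stain, UV imaging, bands quantitated.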

[4] = molecular target: T1, DNA topoisomerase 1 (Homo sapiens); assay: Inhibition of human recombinant DNA topoisomerse 1 using pBR322 as substrate assessed as inhibition of conversion of supercoiled pBR322 to relaxed form at 20 uM after 30 mins by ethidium bromide staining-based electrophoresis analysis; procedure, shortened: as §3
DU-145 = assay: Cytotoxicity against human DU145 cells incubated from day 2 to day 4 by CCK8 assay; type: functional, cell-based; procedure, shortened: as §2
T47D = assay: Cytotoxicity against human T47D cells incubated from day 2 to day 4 by CCK8 assay; type: functional, cell-based; procedure, shortened: as §2

DNA topoisomerase 2-alpha (Homo sapiens), sequence (P11388 whole entry): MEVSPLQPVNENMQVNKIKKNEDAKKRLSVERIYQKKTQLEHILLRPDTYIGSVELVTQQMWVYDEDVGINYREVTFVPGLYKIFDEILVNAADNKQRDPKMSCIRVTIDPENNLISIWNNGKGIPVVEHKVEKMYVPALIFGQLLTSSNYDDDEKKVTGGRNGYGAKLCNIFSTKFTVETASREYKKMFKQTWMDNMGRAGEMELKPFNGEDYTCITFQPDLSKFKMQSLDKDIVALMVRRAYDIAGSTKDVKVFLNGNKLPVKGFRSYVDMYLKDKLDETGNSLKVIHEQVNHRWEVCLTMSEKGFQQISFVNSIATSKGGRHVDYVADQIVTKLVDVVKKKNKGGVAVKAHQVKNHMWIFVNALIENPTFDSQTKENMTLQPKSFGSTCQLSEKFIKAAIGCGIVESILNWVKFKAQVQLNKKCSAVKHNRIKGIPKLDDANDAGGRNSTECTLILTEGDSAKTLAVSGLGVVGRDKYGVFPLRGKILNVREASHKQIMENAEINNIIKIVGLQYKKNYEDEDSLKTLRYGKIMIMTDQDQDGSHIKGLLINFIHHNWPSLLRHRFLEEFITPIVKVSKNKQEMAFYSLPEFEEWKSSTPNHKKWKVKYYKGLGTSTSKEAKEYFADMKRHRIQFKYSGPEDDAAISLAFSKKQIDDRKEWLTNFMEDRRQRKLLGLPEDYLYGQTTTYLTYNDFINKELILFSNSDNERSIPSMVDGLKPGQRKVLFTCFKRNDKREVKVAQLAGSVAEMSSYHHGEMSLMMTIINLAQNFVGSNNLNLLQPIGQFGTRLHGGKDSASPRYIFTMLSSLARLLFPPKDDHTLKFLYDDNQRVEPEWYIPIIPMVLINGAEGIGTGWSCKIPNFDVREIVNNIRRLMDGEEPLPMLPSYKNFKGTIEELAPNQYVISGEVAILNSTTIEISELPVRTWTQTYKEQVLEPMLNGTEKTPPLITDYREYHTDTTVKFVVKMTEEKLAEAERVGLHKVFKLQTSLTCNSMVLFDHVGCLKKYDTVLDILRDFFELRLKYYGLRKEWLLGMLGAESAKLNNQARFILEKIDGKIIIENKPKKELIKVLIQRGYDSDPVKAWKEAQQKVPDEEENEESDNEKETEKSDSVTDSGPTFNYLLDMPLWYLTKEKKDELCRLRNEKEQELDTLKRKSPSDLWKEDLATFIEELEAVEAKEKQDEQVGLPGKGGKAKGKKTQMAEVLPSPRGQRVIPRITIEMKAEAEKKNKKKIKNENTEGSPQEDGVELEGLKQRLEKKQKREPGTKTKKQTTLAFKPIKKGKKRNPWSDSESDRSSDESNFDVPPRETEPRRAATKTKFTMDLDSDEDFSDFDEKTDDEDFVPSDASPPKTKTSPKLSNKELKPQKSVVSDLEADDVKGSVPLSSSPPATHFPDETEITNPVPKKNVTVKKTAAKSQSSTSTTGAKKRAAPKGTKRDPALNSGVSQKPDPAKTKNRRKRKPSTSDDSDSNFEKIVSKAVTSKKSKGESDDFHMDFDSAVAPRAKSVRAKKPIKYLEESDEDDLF

- inhibition [1]: 31.5%
- inhibition [2]: 21.9%
- inhibition [3]: 51.1%
- inhibition [4]: 0%
SMILES: Oc1ccccc1-c1cc(-c2cccs2)c2c(n1)-c1ccccc1C2
- IC50 (HeLa): > 50 µM
- IC50 (HCT-15): > 50 µM
- IC50 (DU-145): > 50 µM
- IC50 (T47D): > 50 µM
